Most compounds without a hit are left out; they make up all but 5.1% or so of the library.
NF-kB expr up: activators of NF-kB expression in neurons, primary screen, cell-based, HTS; human neuronal cells, NF-kB reporter expression; hits give high values; fold change at 12.5 µM; 190,000 compounds, 1.6% hits; AID 1239, 2008; in the data active = fold change above about 3.3
STAT3 activator: IL-6 driven STAT3 reporter potentiators, primary screen, U3A cells, luciferase, luminescence, MLSCN library | IL-6 STAT3-luciferase reporter; 100% = signal with IL-6 EC80 alone | activation (% of control), % at 5.6 µM | 190,000 compounds, 0.91% hits | AID 871, 2007;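 active = activation above the screen-wide mean of compound activation plus 3 SD, cut at about 130% in these data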;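 note: 0% = background luminescence of wells with medium and substrate only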
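Test system: STAT3-luciferase reporter U3A cells; Detection: reporter luminescence signal; Times: 1 h compound pre-exposure, 6 h IL-6 stimulation, 37 °C; Benchmarks: IL-6-only high control; Also added: IL-6 stimulus at 33 ng/mL final.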
STAT3 inh: IL-6 driven STAT3 reporter inhibitors, primary screen, U3A cells, luciferase, luminescence, MLSCN library; IL-6 STAT3-luciferase reporter; host cell line lacks STAT1; inhibition, % at 5.5 µM; 190,000 compounds, 0.89% hits;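 active = inhibition above the mean inhibition across all screened compounds plus 3 SD, cut at about 44% in these data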;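 note: 0% = DMSO only wells and 100% = 100 µM nifuroxazide control wells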
STAT1 blocker: STAT1 signaling inhibitors, primary screen, cell-based, HTS, luciferase reporter | NIH 3T3 STAT1-luciferase reporter, IFN-gamma, luminescence | inhibition, % at 5.5 µM | 200,000 compounds, 0.35% hits | AID 920, 2007;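 active = inhibition above a set limit, the mean inhibition across all tested compounds plus 3 SD, cut at about 34% in these data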;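 note: 0% = IFN-gamma with DMSO and 100% = IFN-gamma with 300 µM nifuroxazide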
APP 5'UTR act: activators of APP 5'UTR luciferase reporter, primary screen, SH-SY5Y cells; SH-SY5Y APP 5'UTR luciferase reporter, luminescence; zero percent = DMSO vehicle wells; activation, % at 2 µM; 190,000 compounds, 1% hits; AID 1276, 2008;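 active = activation above a set limit, based on mean plus 3 SD of controls, cut at about 140% in these data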
STAT1 act: STAT1 signaling activators, primary screen, cell-based, HTS, luciferase reporter; NIH 3T3 STAT1-luciferase reporter, IFN-gamma, luminescence; 100% = IFN-gamma alone, no compound; AID 932, 2007; 200,000 compounds, 2.6% hits; activation (% of control), % at 5.5 µM;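 active = activation above the screen-wide mean activation plus 3 SD, cut at about 130% in these data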;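 note: raw ratio to IFN-gamma control signal so 100% means no change and 0% no light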
Starred values were filed as active, the others as inactive; . = not tested or not shown.

SMILES	NF-kB expr up	STAT3 activator	STAT3 inh	STAT1 blocker	APP 5'UTR act	STAT1 act
CCCCCc1ccc(-c2ccc(OC)cc2)nc1	3.4*	95	8	-45	128	140*
O=C1Nc2ccccc2S/C1=C/Nc1cccc(Cl)c1	2	96	13	-33	12	130*
Cc1ccc(SCC(=O)c2c(C)nc3cc(C)ccn23)cc1	3.5*	88	17	0	-17	98
Cc1ccc(NC(=O)C(OC(=O)c2ccccc2Cl)c2ccccc2)cc1Cl (centres undefined)	1.1	106	-7	4	-15	96
Cc1ccc(NC(=O)c2cc(C(=O)c3cc(Cl)ccc3O)cn(-c3ccc(C)cc3)c2=O)cc1	0.89	98	2	0	16	100
Cn1nnc(-c2ccc(OCc3ccccc3F)cc2)n1	7.8*	80	28	-24	138*	122
Cc1ccc(COc2ccc(Br)cc2/C=N/O)cc1	3.1	89	19	-39	78	135*
C(=N\Nc1nc2ccccc2[nH]1)/c1cccs1	4.1*	97	14	-54	137*	148*
CN(C(=O)c1ccco1)c1nnc(C23CC4CC(CC(C4)C2)C3)s1	2.3	133*	-34	-44	15	140*
N/C(=N\OC(=O)c1ccc(Br)cc1)c1ccccc1	9.7*	96	14	-56	124	150*
CCOn1c(SCC)nc2ccccc2c1=O	1.8	115	-12	7	-10	94
COc1ccc(-c2cc(C(=O)NCC(C)C)no2)cc1	5*	94	6	-36	26	133*
Cc1ccc2nc(CSc3nc(C)cc(C)c3C#N)[nH]c2c1	2.9	102	6	-28	205*	125
CNC(=O)CNC(=O)Nc1ccc(Cl)c(Cl)c1	1.2	103	7	-7	6	105
COc1ccc2c(c1)c(=O)oc1cc(O)ccc12	1.2	.	.	-14	1	111
COC(=O)c1sc2nc3c(cc2c1N)COC(C)(C)C3	4.2*	98	3	-48	-11	142*
CCCc1ccc(OCc2ccc(C(=O)O)o2)c(OC)c1	4.2*	95	9	-30	82	127
CCN(CC)C(=O)CSc1nc(-c2ccccc2)ccc1C#N	1.2	94	12	-38	19	132*
CCO[C@@H]1OC(C(=O)NCc2nc3ccccc3[nH]2)=C[C@H](C)[C@H]1CCCO	0.99	.	.	6	-4	95
O=C(Nc1cc2nn(-c3ccccc3)nc2cc1Cl)c1ccco1	1.7	145*	-43	-36	25	133*
COC(=O)c1sc(S(=O)(=O)Nc2ccc(C)cc2)c(C(=O)OC)c1C	1.2	88	21	6	-10	94
CCN(CC)c1ccc2cc(-c3nc(-c4ccc(OC)cc4)cs3)c(=O)oc2c1	1	93	10	2	10	99
O=c1c2ccccc2ncn1CCCOc1ccccc1[N+](=O)[O-]	2.1	101	-1	-32	91	129*
COC(=O)c1[nH]c2ccc(C)cc2c1NC(=O)CN1CCCc2ccccc21	0.75	135*	-40	9	14	92
Cc1c(Br)c([N+](=O)[O-])nn1CC(=O)NCc1cccnc1	1	101	4	8	2	92
SMILES	NF-kB expr up	STAT3 activator	STAT3 inh	STAT1 blocker	APP 5'UTR act	STAT1 act
CCCCC(=O)NC(=S)NNC(=O)c1ccc(OC)cc1	.	93	14	6	-12	95
Cc1cc(C)c(S(C)(=O)=O)c(Oc2cccc(C(F)(F)F)c2)n1	1.1	99	7	2	5	96
CCn1c(C)nc2cc(C(=O)N/N=C(\C)c3ccccc3O)ccc21	1.4	93	16	-43	56	137*
O=c1[nH]nc(SCc2nc3ccccc3s2)n1C1CC1	1.2	127	-30	-23	37	120
CN(C)/C=C(\C=O)c1ccc(Cl)cc1Cl	1.3	97	7	4	6	96
COc1ccc(/C(N)=N/OC(=O)c2cccc([N+](=O)[O-])c2C)cc1OC	1.3	84	22	-13	0	112
CCOc1ccc(C(=O)Nc2ccccc2-c2ccccc2)cc1Cl	1.2	83	26	-1	0	101
CCCC(=O)Nc1nc(C)c(C(C)=O)s1	1.2	94	14	-6	-31	104
CC(NC(=S)Nc1c(Br)cccc1OC(F)F)C(C)(C)C (centres undefined)	0.89	95	4	0	-2	100
Cc1cc(OCC(=O)Nc2ccc3c(c2)OCCO3)cc(C)c1Cl	1	95	4	4	-1	96
CNC(=S)Nc1cccc(C(C)=O)c1	1.1	101	3	-8	-4	105
CC(C)C(NC(=O)C1CCCCC1)C(=O)Nc1ccc2c(c1)OCCO2 (centres undefined)	0.96	86	20	-35	83	132*
Cc1ccc2nsnc2c1NC(=O)c1ccc(-c2cc(Cl)ccc2Cl)o1	1.1	108	1	-32	12	129*
CCOc1cc(S(=O)(=O)n2ccnc2)ccc1Br	1	105	-1	-15	-1	110
Clc1ccc(-n2nnnc2-c2ccccc2)cc1Cl	0.99	96	9	-5	-12	106
COc1cccc(/C=N\NC(=O)Cn2nnc3ccccc32)c1O	3.3*	108	-8	-8	0	105
O=C(c1cccc(COc2ccc(Cl)cc2Cl)c1)N1CCN(c2ccccn2)CC1	1.9	92	11	-16	173*	115
CCCSc1nsc(NC(=O)CC)n1	3.7*	100	3	-34	112	130*
CC1=C(C(=O)Nc2ccc(C)cc2C)C(c2ccc(Cl)cc2)n2nc(C(=O)OC(C)C)nc2N1 (centres undefined)	0.92	104	-4	-6	1	105
Cc1ccc(CSc2nnc(SCC(=O)N/N=C/c3c[nH]c4ccccc34)s2)cc1	1.1	92	20	-35	-37	131*
Cc1ccc(Nc2c([N+](=O)[O-])c(=O)oc3ccccc23)cc1	1.4	97	5	10	8	89
CCCCN(CC(=O)NCCOC)C(=O)Cn1nnc2ccccc21	1.1	100	11	-3	22	102
C/C(=C\C(=O)c1ccc(C)cc1)Nc1cccc(O)c1	1.4	80	24	-1	157*	101

Source: PubChem
